Screening data (PubChem BioAssay)
A selection: hits, their analogues and other compounds. The true share with any hit is near 3.1%.
Env fusion inh – HIV envelope-mediated fusion inhibition | inhibition, % at 12.3 µM | HeLa-JRFL Env/CEM21 cell fusion, luciferase | 1.1% of 360,000 active;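 active means mean replicate inhibition score of at least 50 and every replicate individually at or above 50; inconclusive means only one of the two criteria met; inactive means mean below 50 and not all replicates reaching 50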;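 further: 0% = plate neutral controls and 100% = maraviroc near 300 nM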
Ecoli rRNA inh – inhibitors of bacterial rRNA selective over humanized ribosomes; E. coli WT GFP vs humanized-ribosome RFP mutants, fluorescence, 24 h; active compounds read low; DMSO median 0, no signal -100; GFP signal change (wild-type ribosome), % (test concentration not listed); 1.6% of 350,000 active; AID 720706;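 active means significant combined selectivity score with lowered wild-type GFP, culture density cut under 30%, mutant RFP and density less affected; inactive means any of these conditions unmet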
miR-122 sensor – inhibitors of miR-122 in Huh7 cells | AID 602342 | 0.3% of 340,000 active | activation (reporter increase), % at 12.5 µM | Huh7 miR-122 Renilla luciferase sensor, 48 h; neutral wells = 0, positive control = 100;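 active means mean replicate activation score at least 90 and every replicate individually at or above 90; inconclusive means only one of the two criteria met; inactive means neither criterion met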;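 further: higher luciferase means less miR-122 activity so hits act as miR-122 inhibitors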
F508del corr – CFTR F508del correction in bronchial cells; CFBE cells, YFP halide quenching; stimulated with forskolin plus potentiator P3; % fluorescence drop versus neutral controls; activity (quench increase), % at 7.58 µM; 0.36% of 350,000 active; AID 720511;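 active means mean added fluorescence quench of at least 8% versus neutral control, with both replicates also reaching 8%; inconclusive means only one of the mean or replicate conditions met; inactive means mean below 8% and not both replicates reaching 8%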;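 further: cells transiently co-express mutant CFTR-F508del with the halide-sensitive YFP; corrector assay measuring rescue of mutant channel to the surface after 24 h compound exposure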
INS-1E GSIS act – primary screen for activators of insulin secretion dependent on glucose, INS-1E cells, GLuc reporter luminescence; INS-1E GLuc reporter insulin secretion, 2-3 h; activation, % at 16.6 µM; 0.61% of 370,000 active; AID 743287;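 active means lowest replicate activation of at least 40%, so every replicate reaches that level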;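 further: 0% = median of neutral control wells and 100% = median of IBMX positive control wells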
Cneo AK release – Cryptococcus neoformans lysis via adenylate kinase release; C. neoformans lysis, adenylate kinase release luminescence, 4 h; normalised: neutral wells 0, clomiphene wells 100; lysis activity, % at 15 µM; 0.2% of 360,000 active; AID 651654;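 active means mean lysis activity across replicates of at least 80%, whatever share of replicates individually reach that level; inactive means mean lysis activity below 80%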
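read-out = cell lysis signal | test system = log-phase Cryptococcus neoformans yeast cells | input = cells at 5 × 10^6 per mL | medium = fresh YPD growth medium | signal = luminescent adenylate kinase detection reagent | timing = 4 h at 37 °C static, read 1 h later | dosing = single dose | controls = Clomiphene as positive lysis control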
* = called active by the depositor; ? = inconclusive; . = no result given; [ ] = another dose, or the depositor's remark.

SMILES	Env fusion inh	Ecoli rRNA inh	miR-122 sensor	F508del corr	INS-1E GSIS act	Cneo AK release
COc1ccc(CN(C)C[C@H]2Oc3c(NS(=O)(=O)c4c(C)noc4C)cccc3C(=O)N([C@H](C)CO)C[C@H]2C)cc1	.	4	-10[16.7 µM]	0	14	-5
Cc1cccc(NC(=S)Nc2cccc(C(F)(F)F)c2)n1	-59	.	3	.	-11	16
COc1cc(/C=N/NC(=O)c2[nH]nc3c2CCc2ccccc2-3)ccc1O	13	-20*	16	-4	3	-2
C[C@@H]1CN([C@@H](C)CO)C(=O)c2cc(C#Cc3ccccc3F)cnc2O[C@@H]1CN(C)C(=O)C1CCC1	9[16.7 µM]	1	7[16.7 µM]	2	-9	-3
O=C(NCc1ccccc1)C1Cc2c(-c3cccc(F)c3)ccnc2O1 (centres undefined)	-91	-20	22	9.1*	-15	-2
CCCC#Cc1cnc2c(c1)C(=O)N([C@@H](C)CO)C[C@H](C)[C@@H](CN(C)C(=O)Nc1c(C)noc1C)O2	-4[16.7 µM]	6	1[16.7 µM]	0	-6	0
Cc1ccc(S(=O)(=O)N2CCCCCC2)cc1C(=O)NCc1ccccn1	2	1	.	-1	18	-3
C[C@@H]1CN([C@@H](C)CO)C(=O)c2cc(/C=C/c3ccccc3)cnc2O[C@@H]1CN(C)S(C)(=O)=O	-2[16.7 µM]	2	9[16.7 µM]	0	17	83*
COc1cc2c(cc1OC)CN(C1CCCN(Cc3cc(Cl)ccc3O)C1)CC2 (centres undefined)	-18	-28*	2	5	.	2
COC(=O)[C@]1(Cc2ccccc2)N[C@H](CN(C)C(=O)Nc2ccc(C)cc2)[C@@H]2C(=O)N(C)C(=O)[C@@H]21	-58	2	.	-3	65*	0
CC(C)C#Cc1cnc2c(c1)C(=O)N([C@@H](C)CO)C[C@@H](C)[C@@H](CN(C)C(=O)c1ccccc1F)O2	-53[16.7 µM]	3	-7[16.7 µM]	-3	-2	0
C[C@H]1CN(C)C(=O)Cc2ccccc2O[C@@H]1CN(C)S(C)(=O)=O	.	-1	.	.	17	.
Cn1c(=O)c2c(nc(Br)n2Cc2ccc3ccccc3c2)n(C)c1=O	58*	.	36	.	.	-2
C[C@H](CO)N1C[C@H](C)[C@H](CN(C)S(=O)(=O)c2ccccc2)Oc2ccc(NS(=O)(=O)c3ccc(F)cc3)cc2C1=O	6[16.7 µM]	2	61[16.7 µM]	3	-5	104*
CN(C)CCN=Cc1c(O)n(Cc2ccccc2)c(=O)c2ccccc12	-2	-24*	-7	-2	1	0
COC(=O)c1scc(C#N)c1N/N=C(\C#N)S(=O)(=O)c1ccc(Cl)cc1	23	2	2	-3	-18	0
O=C1[C@H]2[C@@H](C3CC3)N3C(=O)CN(Cc4ccccn4)C(=O)[C@@]3(Cc3ccccc3)[C@H]2C(=O)N1c1ccccc1	8	20	-3	4	6	6
COc1ccccc1CNC(=O)C[C@H]1C[C@@H]2c3cc(NS(=O)(=O)c4ccc(F)cc4)ccc3O[C@@H]2[C@@H](CO)O1	55*[16.7 µM]	-5	-5[16.7 µM]	1	-23	-19
CCc1ccc(OCCNC(=O)c2ccccc2SCc2ccc(F)cc2)cc1	58*	.	-3	.	.	0
COc1cccc(S(=O)(=O)N(C)C[C@H]2Oc3ncc(C#CCN(C)C)cc3C(=O)N([C@@H](C)CO)C[C@H]2C)c1	-4[16.7 µM]	4	-2[16.7 µM]	-3	1	-1
C[C@@H]1CN([C@@H](C)CO)C(=O)c2cccc(NC(=O)Nc3ccc(F)cc3)c2O[C@H]1CN(C)Cc1ccc(C(=O)O)cc1	.	0	34[16.7 µM]	-1	2	45
C[C@H](CO)N1C[C@H](C)[C@@H](CN(C)C(=O)Nc2ccc(F)cc2)OCc2ccccc2-c2c(n(C)c3ccccc23)C1=O	58*[16.7 µM]	0	.	-1	10	-2
CC(C)C1CC2=C(C(=O)OC(C)(C)O2)C(c2ccc(Cl)cc2)O1 (centres undefined)	-22	.	-1	-2	.	0
Cc1ccc(C)c(S(=O)(=O)Nc2ccc(C(=O)N3CCC3)cc2)c1	-19	16	?	2	43*	-1
O=C1NC(c2cccc(C(F)(F)F)c2)c2c(-c3ccccc3)n[nH]c21 (centres undefined)	-32	-12	.	0	-15	.
SMILES	Env fusion inh	Ecoli rRNA inh	miR-122 sensor	F508del corr	INS-1E GSIS act	Cneo AK release
CN1c2ccc(-c3ccc(F)cc3)cc2[C@H]2[C@H](CCN2S(=O)(=O)c2cccc(F)c2)[C@@H]1CO	.	-1	6[16.7 µM]	14*	6	-1
Cc1ccc(CNS(=O)(=O)c2ccc3c(c2)NC(=O)C(C)S3)cc1 (centres undefined)	0	-34*	5	-1	9	-2
Cc1ccc2nc(Cl)c3cc(C(=O)N(CCN(C)C)Cc4ccco4)sc3c2c1	8	-16	-20	1	-21	.
COc1ccc(NC(=O)CN(c2ccccc2)S(=O)(=O)c2ccccc2)c(OC)c1	7	-24*	4	0	-5	0
Cc1ccc(-c2ccc([C@@H]3[C@@H](CO)N4C(=O)CN(C(=O)Nc5cccc(F)c5)C[C@H]34)cc2)cc1	.	-5	.	2	-26	.
C[C@@H]1CCCCO[C@H](CN(C)S(=O)(=O)c2ccccc2)[C@@H](C)CN([C@H](C)CO)C(=O)c2cc(N(C)C)ccc2O1	23[16.7 µM]	1	-7[16.7 µM]	4	-6	-1
CC(=O)N(C)C[C@H]1Oc2ccc(NS(C)(=O)=O)cc2CC(=O)N(C)C[C@@H]1C	.	1	.	.	21	.
O=C1c2oc3ccccc3c(=O)c2C(c2cccc(Br)c2)N1Cc1ccco1 (centres undefined)	55*	.	.	.	-28	.
O=C(CCl)Nc1cccc(Oc2ccccc2)c1	3	-26*	-2	-4	12	2
CCCC#Cc1ccc2c(c1)O[C@@H](CN(C)Cc1cccnc1)[C@@H](C)CN([C@@H](C)CO)S2(=O)=O	2[16.7 µM]	-33	49[16.7 µM]	.	-29	59
CN1c2ccc(-c3cccc(F)c3)cc2[C@H]2[C@H](CCN2C(=O)C2CC2)[C@H]1CO	.	-39	100*[16.7 µM]	-2	-25	-1
CC(C)(C)c1ccc(NC(=S)NCc2cccnc2)cc1	8	-22*	26	-2	-31	3
CCOc1ccc(Br)cc1CC(=O)O	.	.	-3	.	.	0
COc1ccc(N(CC(=O)NCCSc2ccc(C)cc2)S(=O)(=O)c2ccccc2)c(OC)c1	37	-14	.	-2	-32	-4
